Test results taken from the array DNA melting data of Ke et al. (doi:10.1101/2024.01.08.574731).

Assays:
[1] = melting temperature; fluorescence melt of hairpins on a sequencing array, two-state fit, raised by 9.35 °C to match UV melts; conditions: sodium 0.088 M
Outline: (§1)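 Library hairpins on a sequenced MiSeq flow cell carried annealed Cy3 and quencher oligos, and their Cy3 fluorescence was imaged in 50 mM Na-HEPES pH 8.0 with 25 mM NaCl, in 2.5 °C steps up to 60 °C. Signals were normalised to Cy3 before quenching and to control constructs. Melting temperature and folding enthalpy were obtained from bootstrapped two-state fits, combined by inverse-variance weighting across four replicates, and the fitted temperatures were then raised by 9.35 °C to match UV melts.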

[2] = folding enthalpy; higher = less favourable; fluorescence melt of hairpins on a sequencing array, two-state fit; conditions: sodium 0.088 M
Outline: as §1

Sequence | Tm [1] | folding enthalpy [2]
GATCGGGCACCCGATC ((((((....)))))) | 64.6 °C | -39.9 kcal/mol
GAGTCCGAAAGGAGGCTC ((((((....)))..))) | 47.4 °C | -20.7 kcal/mol
GATCCCACGGGGATC ((((((...)))))) | 65.6 °C | -33.5 kcal/mol
GTTGCCGAAAGGCTGAAC ((((((....)))..))) | 31.4 °C | -9.17 kcal/mol
GTGATTCGAAAGAAGCAC (((.(((....))).))) | 56.5 °C | -43.9 kcal/mol
GTAGCGCGAAAGCGTAC (((.(((....)))))) | 44 °C | -10.8 kcal/mol
GCTAGCCGAAAGGCGAGC (((.(((....))).))) | 67.2 °C | -30.9 kcal/mol
GATCGTAAATACGATC ((((((....)))))) | 53 °C | -38.9 kcal/mol
GCCACCGGAAACGACGGC (((..((....))..))) | 41.4 °C | -24.9 kcal/mol
GTACGCGAAAGCGAGTAC ((((((....)))..))) | 41.1 °C | -13.8 kcal/mol
GCGATCGAAAGATTTCGC ((((((....)))..))) | 39.8 °C | -26.4 kcal/mol
GCTGCCGAAAGGCATAGC ((((((....)))..))) | 51.6 °C | -15 kcal/mol
GTCTCTGGAAACAGAGAC (((((((....))))))) | 62.8 °C | -42.5 kcal/mol
GGTTCTGGAAACAGGACC (((.(((....))).))) | 50.6 °C | -45.3 kcal/mol
GCTGGAACGAAAGTTAGC (((..(((....)))))) | 33.9 °C | -18.1 kcal/mol
GATACGCGAAAGCGATC (((.(((....)))))) | 37.7 °C | -13.1 kcal/mol
GCCTGGCGAAAGCTATGC ((.(.((....)).).)) | 37.5 °C | -12.5 kcal/mol
GTAGAAACGAAAGTTTAC (((..(((....)))))) | 27.4 °C | -15.8 kcal/mol
GATGACGAAAGTCGAATC ((((((....)))..))) | 33 °C | -13.7 kcal/mol

Sequence | Tm [1] | folding enthalpy [2]
CGTCACGGAAACGTAACG (((.(((....))).))) | 41.6 °C | -43.1 kcal/mol
GGGACCGAAAGGTTACCC ((((((....)))..))) | 47 °C | -17.6 kcal/mol
GACAGACGAAAGTCAGTC (((.(((....))).))) | 51.7 °C | -28.2 kcal/mol
GCCCTCGAAAGAGTGGC ((((((....))).))) | 58.5 °C | -31.9 kcal/mol
GGTGGCGGAAACACCACC (((((.(....).))))) | 53.8 °C | -42.3 kcal/mol
GTGGTCGGAAACGATCAC (((.(((....))).))) | 55.7 °C | -44.6 kcal/mol
GGAGTTCGAAAGAATTCC (((.(((....))).))) | 48.6 °C | -39.8 kcal/mol
AGTTAGAAATAACT (((((....))))) | 25.8 °C | -9.79 kcal/mol
GCGACCATTCGC ((((....)))) | 47.4 °C | -24.4 kcal/mol
GGGTCCGAAAGGAGGCCC ((((((....)))..))) | 50.3 °C | -18.7 kcal/mol
GGGAACGAAAGTTTTCCC ((((((....)))..))) | 35.5 °C | -19.1 kcal/mol
GATCAGTTCACTGATC ((((((....)))))) | 58.1 °C | -44.8 kcal/mol
GATCCTGCGAGGATC ((((((...)))))) | 53.9 °C | -33.7 kcal/mol
GTGATACGAAAGTAACAC (((.(((....))).))) | 47.6 °C | -34.1 kcal/mol
GATCCGAGAGCGGATC ((((((....)))))) | 54.6 °C | -38.3 kcal/mol
GCATGGTCGAAAGACTGC (((..(((....)))))) | 39.8 °C | -18.1 kcal/mol
GGCCGTGGAAACACGGTC (.(((((....))))).) | 65.3 °C | -24.3 kcal/mol
GACACCGAAAGGTGCGTC ((((((....)))..))) | 45.7 °C | -10.2 kcal/mol
GATCAACGGTTTGATC ((((((....)))))) | 40.9 °C | -30.1 kcal/mol
